Laboratory results taken from ChEMBL document CHEMBL4513216, “Probing the Open Global Health Chemical Diversity Library for Multistage-Active Starting Points for Next-Generation Antimalarials” (ACS Infect Dis, 2020).

assay: Toxicity liver stage against HepG2, at 10uM; type: cell-based; set-up: test concentration 10 uM, cell line HepG2-A16-CD81EGFP; conditions: human, HepG2-A16-CD81EGFP cells; read-out: INHIBITION
Summary of the method: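 Uninfected HepG2-A16-CD81EGFP cells, 3 × 10^3 per well, 1536-well, plated on prespotted compound at 10 μM final, parasite-free screening media added to match infected plates; puromycin 10 μM positive, DMSO 0.5% negative; run in parallel with 48 h PbLuc assay at 37 °C, 5% CO2; viability by CellTiter-Glo luminescence, normalized to controls.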

In order of falling cytotoxicity at 10 µM:
1. CCOC(=O)[C@H]1CNC[C@H]1C(=O)OCC  9.24%
2. O=C(c1ccc(Cl)s1)N1CCC2(COc3ncccc3S(=O)(=O)N2)C1 (stereo not drawn)  8.77%
3. CSc1nc2ccsc2c(=O)n1CC(=O)N1CCCCC1C (stereo not drawn)  7.08%
4. CO[C@H]1C(=O)N(C)C2(CCNCC2)[C@@H]1C(=O)Nc1ccccc1  6.17%
5. COCCC1COC2(CCN(C(=O)C3CCCC3)CC2)C1 (stereo not drawn)  6.13%
6. Cc1ccc(N2CC[C@@H]3[C@@H]2CCN3C(=O)c2cscn2)nn1  5.38%
7. Cc1ccccc1C(=O)N1C[C@@H]2COC[C@]2(COCc2cccnc2)C1  4.44%
8. Cc1noc(C)c1CS(=O)(=O)CC(=O)N1c2ccccc2CC1C (stereo not drawn)  3.53%
9. CN(C)CCN1CCO[C@H]2CN(C(=O)c3ccsc3)C[C@H]21  3%
10. CC(NC(=O)CSCC(N)=O)c1ccc(Oc2ccccc2)cc1 (stereo not drawn)  2.98%
11. O=C(c1cnccn1)N1C[C@@H]2CN(Cc3cccnc3)CCO[C@@H]2C1  2.89%
12. O=C(CN1CCC(c2nnc(C(F)(F)F)o2)CC1)NCc1ccccc1  2.51%
13. COCC(=O)NC[C@]1(O)CN(Cc2ccc3c(c2)OCCO3)C[C@H]1O  1.88%
14. CCCc1cncnc1N1CCC2(CCC(=O)N(CCOC)C2)CC1  1.86%
15. O=C(c1cnccn1)N1CCN2C[C@H](OCc3ccccc3)C[C@H]2C1  1.44%
16. N#Cc1c(N2CCN(CC3CCOC3)CC2)nc2ccccn12 (stereo not drawn)  1.37%
17. O=C(NCCc1ccccn1)C1(n2cnnn2)CCCCC1  0.801%
18. NS(=O)(=O)c1ccc(CC(=O)N2CCCC(n3cccn3)C2)cc1 (stereo not drawn)  -0.481%
19. O=C1NCCN1CCNCC1(O)CCCN(CCC2CCCCC2)C1=O (stereo not drawn)  -1.04%
20. CCC(=O)N1C[C@@H](C(=O)NC)[C@H](c2ccnc(N3CCCC3)n2)C1  -1.21%
21. CC(=O)N1CCCC1c1cccc(Cc2ccccc2F)n1 (stereo not drawn)  -1.44%
22. N#Cc1ncn(CC(=O)Cc2c(F)cccc2Cl)n1  -1.45%
23. COc1ccc(-n2ccnc2-c2cnc(C(C)C)nc2)cc1C(=O)O  -2.42%
24. CC(=O)NCC1CCN(C(=O)NCCc2ccc3c(c2)OCO3)CC1  -5.22%
25. Cc1cccc(CN2CCC(c3nccn3CC(N)=O)CC2)n1  -5.41%
26. CC(C)NC(=O)c1ccc2nnc(C3CCN(C(=O)NC(C)C)C3)n2c1 (stereo not drawn)  -5.42%
27. O=S(=O)(C1CC1)N1CCO[C@H]2[C@H](OCC3CCCC3)CC[C@@H]21  -5.58%
28. CC(C)C(Sc1nccn1C1CC1)C(=O)NCc1cccnc1 (stereo not drawn)  -5.83%
29. Cc1nc[nH]c1CN1CCN(C(=O)CN2CCCC2)[C@H]2CS(=O)(=O)C[C@H]21  -7.21%
30. Oc1nc(N2CCCC2)nc2c1CCN(Cc1cccnc1)CC2  -7.25%
31. Cc1nc2cc(=O)[nH]n2c(C)c1CC(=O)NCCCc1ccccc1  -7.33%
32. OC1(CN2CCCC2)COCCN(c2nccs2)C1 (stereo not drawn)  -7.64%
33. CC(NCCCn1ccnc1)c1ccc(N2CCOC2=O)cc1 (stereo not drawn)  -8.48%
34. CCc1n[nH]c(C2CN(Cc3ncc(CC)o3)CCO2)n1 (stereo not drawn)  -9.79%
35. CNc1cc(-c2cc(OC)c(OC)c(OC)c2)ncn1  -11.8%
36. Cc1cc(O)c(OCC(=O)/N=c2\[nH]cc(C)s2)cn1  -12.4%
37. Cc1noc(C)c1-c1ccc(C2CCCN2C(=O)c2cnn(C)c2)nc1 (stereo not drawn)  -16.7%
38. CNc1ncc(CN(C)C(=O)c2cccc(CC3CCNCC3)c2)cn1  -19.7%
39. CCOCC1CN(C(=O)Cc2cccs2)Cc2ccnn2C1 (stereo not drawn)  -78.7%
40. O=C(c1cccnc1)N1CCC2(CCN(C(=O)c3ccco3)CC2)C1  -91.6%
41. COCCN1CCCCC12CC(=O)N(c1cccc(C#N)c1)C2 (stereo not drawn)  -102%
42. COCCOCC(=O)Nc1cccc(CN(C)C(C)=O)c1  -126%
43. O=C(O)[C@]12CCCN(Cc3ccsc3)C[C@H]1CN(c1ccccn1)C2  -139%
